CCR6 antagonist: antagonists of human CCR6 receptor | P51684 | CHO-K1 CCR6 PathHunter beta-arrestin, luminescence, CCL20-stimulated | inhibition, % at 20 µM | 340,000 tested, 0.49% active | AID 493098;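 active = compounds whose inhibition of the agonist-driven luminescence signal at 20 µM reaches about 50%, limit read from the data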;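 note: cells stimulated with CCL20 at 14 nM final; plate controls were DMSO with CCL20 for no effect and DMSO without agonist for full effect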
APJ ag: activates the human apelin receptor APJ | P35414 | CHO-K1 APJ PathHunter beta-arrestin, luminescence; 0% DMSO wells, 100% apelin | activation, % at 20 µM | 330,000 tested, 0.11% active;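 active = activation more than six SD over the plate average, tested at 20 µM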;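 note: 0% = DMSO alone and 100% = apelin-13 at 10 nM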
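Test system: CHO-K1 APJ beta-arrestin complementation cell line. Amount: cell density 1000 per well. Controls: DMSO negative, 10 nM Apelin-13 positive. Signal: luminescent beta-gal fragment complementation, chemiluminescent substrate. Read-out basis: agonist-driven arrestin binding to APJ. Timing: compound stimulation 90 min at 25 °C, detection 60 min.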
APJ antagonist: APJ receptor antagonism. P35414. inhibition, % at 20 µM. CHO-K1 APJ beta-arrestin complementation, luminescence. 330,000 tested, 0.32% active;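 active = inhibition above about 40% at 20 µM, limit read from the data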;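 note: cells challenged with 10 nM apelin-13 agonist together with compound; plate controls were apelin-13 plus DMSO wells for no effect and DMSO wells lacking apelin-13 for full effect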
CXCR6 block: CXCR6 (human) receptor inhibition; 360,000 tested, 0.36% active; AID 602244; O00574; CHO-K1 PathHunter CXCR6 beta-arrestin, luminescence; inhibition, % at 20 µM; in the data active = inhibition above about 34%, passing the limit was not always enough;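 note: antagonist mode with CXCL16 agonist at 10 nM final; 0% = 10 nM CXCL16 with DMSO and 100% = unstimulated wells without agonist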
Target sequence (O00574 whole entry, looked up): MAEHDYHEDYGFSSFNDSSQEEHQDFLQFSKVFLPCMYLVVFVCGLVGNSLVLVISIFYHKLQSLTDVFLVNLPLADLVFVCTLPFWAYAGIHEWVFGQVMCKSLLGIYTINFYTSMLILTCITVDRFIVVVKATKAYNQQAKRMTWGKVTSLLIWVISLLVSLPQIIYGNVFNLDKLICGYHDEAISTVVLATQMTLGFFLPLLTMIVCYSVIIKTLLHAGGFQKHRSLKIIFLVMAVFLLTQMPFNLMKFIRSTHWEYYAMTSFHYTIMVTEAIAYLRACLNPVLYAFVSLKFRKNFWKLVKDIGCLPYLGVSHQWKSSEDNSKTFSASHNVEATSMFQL
HTR2A ag: activates the mouse 5-HT2A serotonin receptor | CHO-K1 mHTR2A beta-arrestin complementation, luminescence; percent of 30 µM serotonin response | activation, % at 7.6 µM | 360,000 tested, 0.66% active;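 active = activation above a run cutoff, the mean activation of all tested compounds plus 3 SD, cut at about 14% in these data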;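 note: 0% = plate median of compound wells and 100% = 30 µM serotonin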
EBI2 antag: EBI2 (human) antagonism. P32249. EBI2 beta-arrestin recruitment, luminescence, 7a,25-OHC stimulated. inhibition, % at 5 µM. 360,000 tested, 0.81% active; in the data active = inhibition above about 38%;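 note: enzyme fragment complementation signal reports receptor beta-arrestin coupling in cells; 0% = agonist plus DMSO wells and 100% = wells without agonist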
EBI2 conf: EBI2 (human) antagonism, single concentration confirmation. shares compounds with EBI2 antag. EBI2 beta-arrestin luminescence, 7a,25-OHC antagonism. inhibition, % at 5 µM. 2,400 tested, 29% active. AID 651997;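 active = inhibition of at least 50%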
EBI2 agonist: EBI2 agonism counter-screen | shares compounds with EBI2 antag | EBI2-expressing cells, agonist mode, luminescence, 60 min; 0% vehicle, 100% 7α,25-dihydroxycholesterol control | 2,400 tested, under 10 active | activation, % at 5 µM;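 active = activation of at least 50%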
bGal counter: beta-galactosidase inhibition counter-screen. shares compounds with EBI2 antag. purified beta-galactosidase, luminescent Galacton Star, 15 min. inhibition, % at 5 µM. 2,400 tested, 1% active. AID 652176;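 active = replicate-average signal at least 3 plate SD below neutral wells, shown as high inhibition, flagging enzyme-inhibiting false positives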;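 note: 0% = DMSO wells with enzyme and 100% = wells lacking enzyme; higher means stronger loss of beta-gal luminescence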
* = called active by the depositor; · = no result given. An excerpt weighted towards active compounds, which were near 2.1% of everything screened.

SMILES	CCR6 antagonist	APJ ag	APJ antagonist	CXCR6 block	HTR2A ag	EBI2 antag	EBI2 conf	EBI2 agonist	bGal counter
O=C(/C=C/c1ccc(F)cc1)Nc1cc(S(=O)(=O)N2CCOCC2)ccc1N1CCCC1	-21	0	3	-5	0	9	·	·	·
COc1cc(CC(=O)O)c(C(C)=O)cc1OC	-2	-4	9	-13	-2	3	·	·	·
O=C(/C=C/c1ccccc1)N1CCC(c2ccccc2)C1 (centres undefined)	5	-4	3	-4	1	64*	50	0	5
Cc1ccc2[nH]c(C(=O)N3CCCCC3)cc2c1	11	0	19	-14	7	32	·	·	·
Cc1ccc(S(=O)(=O)N2CCN(C(=O)c3cc4c(s3)CCCC4)CC2)c(C)c1	20	-3	11	6	-1	68*	34	-1	-11
FC(F)(F)c1cccc(Oc2nc(-c3ccccc3)nnc2C(F)(F)F)c1	35	-4	17	3	1	-5	·	·	·
Cc1ccc(C(=O)NNC(=O)CSc2nnc(-c3ccccc3)n2Cc2ccccc2)cc1	-1	-3	11	6	-2	96*	89*	0	4
COc1ccc(N2CCN(C(=O)c3cc(=O)c4cc(Cl)ccc4o3)CC2)cc1	7	-4	6	-12	2	96*	93*	-1	-21
Cc1ccc(C(=O)O/N=C\c2ccc(N3CCOCC3)c([N+](=O)[O-])c2)cc1	13	2	-12	9	-2	16	·	·	·
Cc1[nH]c(-c2ccc(F)cc2)cc1C(=O)N1CCN(c2cccc(Cl)c2)CC1	0	-2	9	-4	-12	91*	61*	-2	-10
O=c1c2c3c(sc2ncn1/N=C/c1ccco1)CCCC3	15	0	-16	0	-1	0	·	·	·
CC(=O)CCc1ccc(Oc2nc(-c3cccnc3)nc3ccccc23)cc1	5	-3	-8	-7	-1	54*	25	1	3
O=C(N/N=C/c1ccco1)Nc1ccccc1	6	1	6	-5	2	-10	·	·	·
CCc1ccccc1N1CC23C=CC(O2)C(C(=O)O)C3C1=O (centres undefined)	9	-1	-18	-8	-1	-13	·	·	·
COc1cc(/C=C/C(=O)NCC2CCCCC2)cc(OC)c1OC	4	2	-28	10	-2	52*	40	-1	-19
COC(=O)C(CCCCNC(=O)c1ccc([N+](=O)[O-])cc1)NC(=O)c1ccc([N+](=O)[O-])cc1 (centres undefined)	-4	3	-39	-6	-3	0	·	·	·
O=C(CCc1c[nH]c2ccccc12)NCCc1ccc(Cl)cc1	16	-2	-9	-16	0	49*	29	0	7
CC1=CC(C)(C)Nc2ccc(OS(=O)(=O)c3ccc(C)cc3)cc21	11	7	-3	-2	1	42*	13	0	2
O=C(CC[C@H]1O[C@@H](n2ccc(=O)[nH]c2=O)[C@H](O)[C@@H]1O)N[C@H](Cc1ccccc1)C(=O)NCc1ccc2c(c1)OCO2	·	·	·	-15	5	1	·	·	·
Cc1nn(Cc2ccc(Cl)cc2Cl)c(C)c1NC(=O)c1ccc(COc2cc(Cl)ccc2Cl)o1	-12	-6	-18	-2	-4	47*	35	0	9
Cc1[nH]c(=O)nc(SCc2cccc(Cl)c2)c1C#N	30	0	4	-3	-4	-6	·	·	·
Cc1cc(C#N)c(C)c(SCc2[nH]nc3c2C(c2ccccc2)C(C#N)=C(N)O3)n1 (centres undefined)	20	-1	4	8	1	68*	55*	0	7
O=C(Nc1cnn(Cc2ccc(F)cc2)c1)C(c1ccccc1)c1ccccc1	9	-1	6	8	-3	73*	38	2	-1
O=C(/C=C1\OCc2cc(OCc3ccccc3)ccc21)OCc1ccccc1	·	·	·	·	-2	46*	32	-1	-15
Cc1ccc(C)c(Oc2cc(F)nc(N)n2)c1	7	-1	8	-7	-5	-2	·	·	·
SMILES	CCR6 antagonist	APJ ag	APJ antagonist	CXCR6 block	HTR2A ag	EBI2 antag	EBI2 conf	EBI2 agonist	bGal counter
COc1cc(/C=C/C(=O)N2CCN(C(=O)/C=C/c3cc(OC)c(OC)c(OC)c3)CC2)cc(OC)c1OC	2	-1	-33	-10	-2	46*	20	-1	-21
Cc1ccc(NC(=O)N2CCC(c3ccccc3)C2)cc1C (centres undefined)	8	0	-4	6	-3	73*	63*	0	0
CCn1nc(C(=O)Nc2nc(-c3ccccn3)cs2)c2ccccc2c1=O	14	3	-10	11	10	-15	·	·	·
Cc1ccc(CSCCNC(=O)/C=C/c2ccc(Cl)cc2)cc1	-9	2	-11	1	-3	53*	29	2	-1
O=c1c2ccccc2n2c(-c3ccc(C(F)(F)F)cc3)nnc2n1Cc1ccccc1	19	2	-7	19	-5	47*	22	-1	-10
CC(=O)c1ccc(Nc2nc(-c3sc(C)nc3C)cs2)cc1	·	·	·	-7	-3	51*	38	1	11
CC(=O)Nc1ccc(Nc2nc(C)c([N+](=O)[O-])c(Nc3ccccc3)n2)cc1	18	0	1	9	0	3	·	·	·
Cc1ccc(CNC(=O)C2CCC(CNS(=O)(=O)c3cccc4cccnc34)CC2)cc1 (centres undefined)	12	-3	-28	0	-14	50*	39	-1	-10
CCOc1ccc(N2CC(C(=O)NNC(=O)c3ccc(F)cc3)CC2=O)cc1 (centres undefined)	10	-3	3	0	-8	-9	·	·	·
O=C(OCc1cnc(Cl)s1)c1ccccc1Cl	3	0	4	-17	-5	-11	·	·	·
COc1ccc(N(CC(=O)NCCSc2ccccn2)S(=O)(=O)c2ccccc2)cc1OC	-5	-4	4	8	3	-7	·	·	·
COc1cc(/C=C(\C#N)C(N)=O)ccc1OS(=O)(=O)c1ccc(C)cc1	17	-3	-22	4	-1	52*	56*	1	-7
CCCCn1c(SCC(=O)Nc2cccc(OC)c2)nc2ccc(N3CCOCC3)cc2c1=O	16	3	-10	-1	-5	1	·	·	·

Bioassay records: PubChem BioAssay, several laboratories
